In ChEMBL document CHEMBL1132232, “7alpha-Iodo and 7alpha-fluoro steroids as androgen receptor-mediated imaging agents” (J Med Chem, 1999):

How the values were obtained:
Rattus norvegicus [1] = test: Distribution of tissue Radioactivity following Intravenous injection into castrated male rat kidney at 2 hours time; format: ADME, organism-based; settings: in vivo
Method in brief: (§1)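 Male Sprague–Dawley rats, about 250 g, were castrated and injected the next day via the tail vein with 5.4 μCi (2.4 pmol) of 125I tracer in ethanol/saline (1:4). There were 5–6 rats per group. At 0.5, 1, 2 or 4 h, rats were ether-anesthetized and killed by exsanguination. Tissues were dissected, weighed and counted, giving % injected dose/g and prostate/blood ratios.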

Rattus norvegicus [2] = test: Distribution of tissue Radioactivity following Intravenous injection into castrated male rat prostate/blood at 2 hours time; format: ADME, organism-based; settings: other tissue; method in brief: as §1
Rattus norvegicus [3] = test: Distribution of tissue Radioactivity following Intravenous injection into castrated male rat prostate at 4 hours time; format: ADME, organism-based, Prostate gland; settings: in vivo; method in brief: as §1
Rattus norvegicus [4] = test: Distribution of tissue Radioactivity following subcutaneous injection of […] of 5-alpha-DHT 15 min before the administration of the [125I]- tracer castrated male rat kidney at 1 hour time; format: ADME, organism-based; settings: in vivo, sc
Method in brief: (§2)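 Castrated male Sprague–Dawley rats, about 250 g, received 5α-DHT subcutaneously in propylene glycol/saline (3:2) 15 min before a tail-vein 125I tracer (5.4 μCi, 2.4 pmol, in ethanol/saline 1:4). There were 5–6 rats per group. At 1 h, rats were ether-anesthetized and exsanguinated. Tissues were weighed and counted as % injected dose/g, plus the prostate/blood ratio.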

Rattus norvegicus [5] = test: Distribution of tissue Radioactivity following subcutaneous injection of […] of 5-alpha-DHT 15 min before the administration of the [125I]- tracer castrated male rat thyroid at 1 hour time; format: ADME, organism-based, Thyroid gland; settings: in vivo, sc
Rattus norvegicus [6] = test: Distribution of tissue Radioactivity following Intravenous injection into castrated male rat kidney at 4 hours time; format: ADME, organism-based; settings: in vivo; method in brief: as §1
Rattus norvegicus [7] = test: Distribution of tissue Radioactivity following Intravenous injection into castrated male rat fat at 0.5 hours time; format: ADME, organism-based, Adipose tissue; settings: in vivo; method in brief: as §1
Rattus norvegicus [8] = test: Distribution of tissue Radioactivity following Intravenous injection into castrated male rat spleen at 4 hours time; format: ADME, organism-based; settings: in vivo; method in brief: as §1
Rattus norvegicus [9] = test: Distribution of tissue Radioactivity following Intravenous injection into castrated male rat liver at 2 hours time; format: ADME, organism-based; settings: in vivo; method in brief: as §1
Rattus norvegicus [10] = test: Distribution of tissue Radioactivity following Intravenous injection into castrated male rat thyroid at 0.5 hours time; format: ADME, organism-based, Thyroid gland; settings: in vivo; method in brief: as §1
Rattus norvegicus [11] = test: Distribution of tissue Radioactivity following Intravenous injection into castrated male rat prostate at 2 hours time; format: ADME, organism-based, Prostate gland; settings: in vivo; method in brief: as §1
[12] = target: T1, Androgen receptor (Homo sapiens) (UniProt P10275); settings: CV-1
T1 sequence (whole entry): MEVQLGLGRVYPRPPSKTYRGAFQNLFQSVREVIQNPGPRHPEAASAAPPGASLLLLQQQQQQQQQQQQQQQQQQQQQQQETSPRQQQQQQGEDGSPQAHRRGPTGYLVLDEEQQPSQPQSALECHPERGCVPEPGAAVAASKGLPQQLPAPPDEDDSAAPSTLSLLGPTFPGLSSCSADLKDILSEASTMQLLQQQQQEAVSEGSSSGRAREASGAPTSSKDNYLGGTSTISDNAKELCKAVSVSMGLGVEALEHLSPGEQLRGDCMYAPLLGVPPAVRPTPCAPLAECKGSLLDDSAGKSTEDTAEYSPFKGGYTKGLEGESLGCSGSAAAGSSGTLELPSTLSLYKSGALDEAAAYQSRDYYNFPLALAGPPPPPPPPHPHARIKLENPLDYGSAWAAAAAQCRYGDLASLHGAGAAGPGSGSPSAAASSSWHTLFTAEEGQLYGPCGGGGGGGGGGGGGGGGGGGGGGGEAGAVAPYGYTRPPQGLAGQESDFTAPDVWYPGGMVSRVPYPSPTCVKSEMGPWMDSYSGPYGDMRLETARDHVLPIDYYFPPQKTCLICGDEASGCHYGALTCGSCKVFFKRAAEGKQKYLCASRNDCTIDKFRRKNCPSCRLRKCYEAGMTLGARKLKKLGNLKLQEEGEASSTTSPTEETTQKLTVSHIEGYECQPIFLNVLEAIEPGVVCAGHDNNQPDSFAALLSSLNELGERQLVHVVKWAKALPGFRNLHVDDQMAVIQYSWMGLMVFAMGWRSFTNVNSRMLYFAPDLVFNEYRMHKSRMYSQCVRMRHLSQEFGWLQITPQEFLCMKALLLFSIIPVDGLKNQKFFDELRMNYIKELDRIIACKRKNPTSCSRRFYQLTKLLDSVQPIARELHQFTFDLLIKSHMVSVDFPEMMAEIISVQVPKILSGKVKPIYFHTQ

Rattus norvegicus [13] = test: Distribution of tissue Radioactivity following Intravenous injection into castrated male rat lung at 0.5 hours time; format: ADME, organism-based; settings: in vivo; method in brief: as §1
Rattus norvegicus [14] = test: Distribution of tissue Radioactivity following Intravenous injection into castrated male rat lung at 2 hours time; format: ADME, organism-based; settings: in vivo; method in brief: as §1
Rattus norvegicus [15] = test: Distribution of tissue Radioactivity following subcutaneous injection of […] of 5-alpha-DHT 15 min before the administration of the [125I]- tracer castrated male rat fat at 1 hour time; format: ADME, organism-based, Adipose tissue; settings: in vivo, sc; method in brief: as §2
Rattus norvegicus [16] = test: Distribution of tissue Radioactivity following Intravenous injection into castrated male rat prostate at 0.5 hours time; format: ADME, organism-based, Prostate gland; settings: in vivo; method in brief: as §1
Rattus norvegicus [17] = test: Distribution of tissue Radioactivity following Intravenous injection into castrated male rat thyroid at 4 hours time; format: ADME, organism-based, Thyroid gland; settings: in vivo; method in brief: as §1
Rattus norvegicus [18] = test: Distribution of tissue Radioactivity following Intravenous injection into castrated male rat lung at 1 hour time; format: ADME, organism-based; settings: in vivo; method in brief: as §1
Rattus norvegicus [19] = test: Distribution of tissue Radioactivity following Intravenous injection into castrated male rat kidney at 1 hour time; format: ADME, organism-based; settings: in vivo; method in brief: as §1
Rattus norvegicus [20] = test: Distribution of tissue Radioactivity following Intravenous injection into castrated male rat fat at 2 hours time; format: ADME, organism-based, Adipose tissue; settings: in vivo; method in brief: as §1
Rattus norvegicus [21] = test: Distribution of tissue Radioactivity following Intravenous injection into castrated male rat kidney at 0.5 hours time; format: ADME, organism-based; settings: in vivo; method in brief: as §1
Rattus norvegicus [22] = test: Distribution of tissue Radioactivity following subcutaneous injection of […] of 5-alpha-DHT 15 min before the administration of the [125I]- tracer castrated male rat blood at 1 hour time; format: ADME, organism-based; settings: in vivo, sc; method in brief: as §2
Rattus norvegicus [23] = test: Distribution of tissue Radioactivity following Intravenous injection into castrated male rat thyroid at 1 hour time; format: ADME, organism-based, Thyroid gland; settings: in vivo; method in brief: as §1
Rattus norvegicus [24] = test: Distribution of tissue Radioactivity following Intravenous injection into castrated male rat muscle at 0.5 hours time; format: ADME, organism-based; settings: in vivo; method in brief: as §1
Rattus norvegicus [25] = test: Distribution of tissue Radioactivity following Intravenous injection into castrated male rat liver at 0.5 hours time; format: ADME, organism-based; settings: in vivo; method in brief: as §1

For C[C@]12CCC(=O)CC1C[C@@H](I)[C@@H]1[C@@H]2CC[C@@]2(C)[C@H]1CC[C@]2(C)O (stereo not given in full), the Dose/g (Rattus norvegicus [1]) was 0.25%, the Biodistribution (Rattus norvegicus [2]) was 1.43% and the Biodistribution (Rattus norvegicus [3]) was 0.44%. It also gave a Biodistribution (Rattus norvegicus [4]) of 0.3%, a Biodistribution (Rattus norvegicus [5]) of 3.55% and a Biodistribution (Rattus norvegicus [6]) of 0.23%. It also gave a Biodistribution (Rattus norvegicus [7]) of 0.2%, a Dose/g (Rattus norvegicus [8]) of 0.17% and a Biodistribution (Rattus norvegicus [9]) of 0.23%. It also gave a Biodistribution (Rattus norvegicus [10]) of 1.58%, a Dose/g (Rattus norvegicus [11]) of 0.44% and an RSA [12] of 28. For the same compound, the Dose/g (Rattus norvegicus [13]) was 0.22%, the Biodistribution (Rattus norvegicus [14]) was 0.24% and the Biodistribution (Rattus norvegicus [15]) was 0.29%. It also gave a Biodistribution (Rattus norvegicus [16]) of 0.21%, a Biodistribution (Rattus norvegicus [17]) of 9.7% and a Biodistribution (Rattus norvegicus [18]) of 0.24%. It also gave a Dose/g (Rattus norvegicus [19]) of 0.27%, a Dose/g (Rattus norvegicus [20]) of 0.2% and a Biodistribution (Rattus norvegicus [21]) of 0.26%. The Dose/g (Rattus norvegicus [22]) was 0.35%, the Dose/g (Rattus norvegicus [23]) was 4.07% and the Biodistribution (Rattus norvegicus [24]) was 0.06%. It also gave a Dose/g (Rattus norvegicus [25]) of 0.31%.
